The source of these data is ChEMBL document CHEMBL1140775, “Low-density lipoprotein (LDL)-antioxidant lignans from Myristica fragrans seeds” (Bioorg Med Chem Lett, 2008).

Holding throughout (format): functional
Assay [1] can be described thus: Antioxidant activity against LDL-oxidation by TBARS assay. Put shortly: (§1)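 Copper-mediated oxidation of human plasma LDL (120 µg/mL); oxidation quantified by TBARS formation. Mean of two independent experiments, each in duplicate.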
Assay [2] in a line: Antioxidant activity assessed as inhibition of LDL-oxidation at 20 uM by TBARS assay. A digest of the protocol: as §1
Assay [3] in a line: Antioxidant activity against LDL-oxidation assessed as conjugated diene formation lag time at 3.0 uM. Put shortly: (§2)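 Human plasma LDL (120 µg protein/mL) oxidized with 5 µM CuSO4, with or without compound; conjugated diene formation read as absorbance at 234 nm every 10 min for 4 h. Lag time taken as elapsed time before onset of rapid conjugated hydroperoxide formation.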

Assay [4] concerns THP-1. The assay is described as follows: Antioxidant activity against LDL-oxidation in human THP1 cells assessed as malondialdehyde level per mg of LDL protein at 1 uM. Put shortly:
(§3)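 PMA-differentiated THP-1 macrophages incubated 24 h at 37 °C in serum-free RPMI 1640 with LDL (100 µg/mL) and 2 µM Cu2+, with or without compound. TBARS measured directly in harvested medium, expressed as MDA nmol/mg LDL protein; mean ± SD, n = 3.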

Assay [5] can be described thus: Antioxidant activity assessed as inhibition of copper-mediated LDL-oxidation at 10 uM by relative electrophoretic mobility method. A digest of the protocol: (§4)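 LDL (120 µg/mL in PBS) incubated 12 h at 37 °C with 5 µM CuSO4 with or without compound. About 2.0 µg LDL protein run on 0.7% agarose gel, Coomassie-stained, densitometrically scanned; migration distance measured, protection expressed relative to native and fully oxidized LDL.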

Assay [6] has as its system THP-1. Nature of the assay: Antioxidant activity against LDL-oxidation in human THP1 cells assessed as malondialdehyde level per mg of LDL protein at 5 uM. Put shortly:
as §3

Assay [7] is described as follows: Antioxidant activity assessed as inhibition of apoB100 fragmentation at 10 uM by SDS-PAGE method. Put shortly:
(§5)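 Human LDL in PBS incubated 4 h at 37 °C with 5 µM CuSO4 with or without compound. About 2.0 µg LDL protein run on 7.5% SDS-PAGE, Coomassie-stained, densitometrically scanned; apoB-100 band area given as absorbance units per mm.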

Assay [8] can be described thus: Antioxidant activity assessed as inhibition of copper-mediated LDL-oxidation at 20 uM by relative electrophoretic mobility method. Put shortly:
as §4

Assay [9] in a line: Antioxidant activity assessed as inhibition of apoB100 fragmentation at 20 uM by SDS-PAGE method. Put shortly: as §5
A short description of assay [10]: Antioxidant activity against LDL-oxidation assessed as conjugated diene formation lag time at 1.0 uM. A digest of the protocol: as §2

pIC50: −log10 of the molar value. Calls of active or inactive are those of the source. No cut-off for these calls is given here.

In the case of `COc1cc([C@H]2c3cc4c(cc3C[C@@H](C)[C@@H]2C)OCO4)ccc1O`, the pIC50 (usually the negative decadic logarithm of the IC50, by convention in mol/L) in assay [1] is 5.14. For the same molecule, the inhibition (usually how much of the control response was suppressed) in [2] is 40.9%.
The matching figures for `COc1cc(C[C@H](C)[C@H](C)Cc2ccc(O)c(O)c2)ccc1O`: 5.44 and 91%.
As to `CC(C)(Sc1cc(C(C)(C)C)c(O)c(C(C)(C)C)c1)Sc1cc(C(C)(C)C)c(O)c(C(C)(C)C)c1` [PROBUCOL], the pIC50 in [1] was 5.51. Besides, the Activity in assay [3] was found to be 67 min. In addition, the inhibition in [2] is 92%.
Turning to `C[C@H](Cc1ccc2c(c1)OCO2)[C@H](C)Cc1ccc2c(c1)OCO2`, in [1], the result was inactive. Also, the inhibition in assay [2] is 0%.
For `COc1cc(C[C@H](C)[C@H](C)Cc2ccc3c(c2)OCO3)ccc1O` [AUSTROBAILIGNAN 6], in [1], the negative-log IC50 (pIC50) was 5.12. In addition, the inhibition in [2] stood at 64.5%.
Regarding `COc1cc(C[C@@H](C)[C@@H](C)Cc2ccc(O)c(OC)c2)ccc1O` [MESODIHYDROGUAIARETIC ACID], in assay [1], the pIC50 is 5.59. The Activity in assay [4] was found to be 306.3 nmol; in assay [6], 35.2 nmol; in [10], 140 min. The inhibition in assay [5] was 72%; in assay [7] it was 54%; in assay [8], 82%; in assay [2], 93%; in assay [9], 93%.
For `COc1cc(C(OC)C(C)C(C)Cc2ccc3c(c2)OCO3)ccc1O` (centres undefined), the negative-log IC50 (pIC50) in assay [1] was 5.10. Further, in assay [2], the inhibition was found to be 28.9%.
The like results for `COc1cc([C@@H](O)[C@H](C)[C@H](C)Cc2ccc3c(c2)OCO3)ccc1O` were, in that order, 5.20 and 45.7%.
